Screening data from PubChem.
CSN deneddyl inh – inhibitors of human CSN-mediated cullin deneddylation | Q92905 | inhibition, % at 12.5 µM | actives 0.38% (n = 360,000) | Purified CSN, SCF-Nedd8-OG deneddylation, fluorescence polarization;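 active = pattern-corrected inhibition above about 35%, with an unprinted fluorescence ratio check between 0.5 and 1.5, limit read from the data, passing the limit was not always enough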
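Assay system: purified human Csn5 enzyme expressed in HEK293T cells; Input: 0.24 nM Csn5 enzyme, final concentration; Reagent: 10 nM SCFSkp2-Nedd8OG; Compound dosing: 12.5 µM single point; Times: reaction 90 min, room temperature; Technique: fluorescence polarization readout.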
ATG4B inhibitor – inhibitors of human ATG4B cysteine protease; Q9Y4P1; ATG4B cleavage of LC3-PLA2, NBD-HPC fluorescence, 1 h; inhibition, % at 8.33 µM; actives 0.51% (n = 340,000); AID 504462; in the data active = inhibition above about 40%
UHRF1 MBD2 ctr – blocks human UHRF1 binding to methylated DNA | Q96T88 | UHRF1 binding to methylated oligo, TR-FRET | inhibition, % at 4.4 µM | actives 0.75% (n = 370,000); in the data active = inhibition above about 21%;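 also: UHRF1 SRA domain binding a hemimethylated CpG hairpin DNA probe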
Target sequence (Q96T88 whole entry, looked up, the tested form may be a part): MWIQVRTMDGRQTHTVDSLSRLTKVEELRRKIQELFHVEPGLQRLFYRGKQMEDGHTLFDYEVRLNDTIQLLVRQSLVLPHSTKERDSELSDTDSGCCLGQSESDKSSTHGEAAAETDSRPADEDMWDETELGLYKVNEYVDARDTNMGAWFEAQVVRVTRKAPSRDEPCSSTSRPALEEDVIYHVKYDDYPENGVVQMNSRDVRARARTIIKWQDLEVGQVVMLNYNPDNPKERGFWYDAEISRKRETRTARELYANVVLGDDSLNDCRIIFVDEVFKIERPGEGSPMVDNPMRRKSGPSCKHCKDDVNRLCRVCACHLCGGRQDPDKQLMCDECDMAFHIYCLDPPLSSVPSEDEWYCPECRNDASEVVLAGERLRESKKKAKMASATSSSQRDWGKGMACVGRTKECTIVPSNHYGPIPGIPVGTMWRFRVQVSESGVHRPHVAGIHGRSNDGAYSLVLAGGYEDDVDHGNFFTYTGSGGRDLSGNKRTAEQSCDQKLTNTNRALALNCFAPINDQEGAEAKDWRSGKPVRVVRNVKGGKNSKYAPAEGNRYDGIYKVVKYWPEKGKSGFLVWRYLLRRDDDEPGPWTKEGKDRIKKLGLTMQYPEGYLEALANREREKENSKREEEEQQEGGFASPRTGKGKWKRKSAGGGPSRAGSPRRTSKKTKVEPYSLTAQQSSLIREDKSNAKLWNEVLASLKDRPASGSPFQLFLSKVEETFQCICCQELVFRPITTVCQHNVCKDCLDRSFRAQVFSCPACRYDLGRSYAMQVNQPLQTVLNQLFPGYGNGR
rCAG binder-1 – molecules binding r(CAG) RNA repeats; inhibition, % at 3 µM; actives 1.3% (n = 370,000); AID 651821; r(CAG) RNA repeat, TO-PRO-1 dye displacement fluorescence;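 active = inhibition above the plate cutoff, the mean of all test compounds on that plate plus 3 SD, cut at about 35% in these data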;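 also: higher means more dye released from RNA so lower well fluorescence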
MBD2 inh – MBD2-methylated oligo binding inhibition. Q9UBB5. actives 0.31% (n = 370,000). inhibition, % at 4.4 µM. TR-FRET, MBD2 binding to methylated oligonucleotide; in the data active = inhibition above about 13%
LEDGF integ inh – blocks HIV-1 LEDGF/p75-dependent DNA integration; TR-FRET IN-LEDGF/p75 DNA integration, Eu/Cy5; inhibition, % at 3.7 µM; actives 0.64% (n = 370,000); AID 743269;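 active = inhibition above the screen-wide mean plus 3 SD, cut at about 13% in these data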;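 also: signal is the Cy5 over europium emission ratio at 671 and 618 nm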
rCAG binder conf – r(CAG) RNA repeat binding, confirmation; TO-PRO-1 dye displacement fluorescence; actives 70% (n = 4,300); shares compounds with rCAG binder-1; inhibition, % at 3 µM;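 active = inhibition above a per-plate cutoff, the mean inhibition of sample wells plus 3 SD, cut at about 35% in these data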;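 also: loss of TO-PRO-1 fluorescence as compound displaces dye from 1x1 AA loop RNA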
DNA CAG counter – DNA CAG dye complex inhibition counter-screen; shares compounds with rCAG binder-1; d(CAG) DNA oligo TO-PRO-1 dye displacement, fluorescence; inhibition, % at 3 µM; actives 94% (n = 4,300);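 active = inhibition above its plate's cutoff, the mean test-well inhibition plus 3 SD, cut at about 4.8% in these data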;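 also: hits displace the dye from DNA and so lower well fluorescence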
DNA CAG DR – counter-screen for rCAG binders: inhibitors of DNA CAG TO-PRO-1 complex | shares compounds with rCAG binder-1 | AID 686960 | actives 20% (n = 250) | DNA CAG/GTC duplex TO-PRO-1 dye displacement fluorescence | IC50, µM; in the data active = IC50 below about 10 µM
dCAG DNA bind – inhibits DNA CAG/GTC TO-PRO-1 complex, rCAG binder counter-screen; shares compounds with rCAG binder-1; d(CAG) DNA duplex TO-PRO-1 dye displacement, fluorescence; IC50, µM; actives 80% (n = 30); AID 720649
rCAG binder-2 – r(CAG) repeat RNA binding, TO-PRO-1 displacement | actives 100% (n = 30) | r(CAG) RNA TO-PRO-1 dye displacement, fluorescence | shares compounds with rCAG binder-1 | IC50, µM | AID 720651
Numbers stand for hits; 0 = inactive; - = no result given; ! = not confirmed by another sample. An excerpt weighted towards active compounds, which were near 3.1% of everything screened. Unless noted, no rule for the calls is given here.

SMILES | CSN deneddyl inh | ATG4B inhibitor | UHRF1 MBD2 ctr | rCAG binder-1 | MBD2 inh | LEDGF integ inh | rCAG binder conf | DNA CAG counter | others
O=C(Nc1ccccc1C(=O)O)c1cccc(C(=O)Nc2ccccc2C(=O)O)c1 | 0 | 0 | 0 | 50 | 0 | 0 | 42 | 9.1
S=c1[nH]nc(Cc2sc(-c3ccccc3)nc2-c2ccccc2)o1 | 0 | 0 | 0 | 61.3 | 0 | 0 | 47.3 | 16.7
CCCCOCCCNC(=O)C[C@@H]1C(=O)N(CCc2ccc(Cl)cc2)C2=CCCCC[C@]21C(=O)OC | - | - | 0 | 0 | 0 | 0 | - | -
COC(=O)CNC(=O)C1Nc2ccc(OC(F)(F)F)cc2C2C=CCC12 (stereo unspecified) | 0 | 0 | 0 | 38.6 | 0 | 0 | 0 | 0
CCCc1cc(=O)[nH]c(SCC(=O)Nc2sc3c(c2C#N)CCC(C)C3)n1 (stereo unspecified) | 0 | 0 | 0 | 66.2 | 0 | 0 | 52.7 | 19.9
Fc1ccc(-c2n[nH]c(=S)n2N=Cc2ccc(OCc3ccccc3)cc2)cc1 | - | - | 0 | 67 | 0 | 0 | 47 | 17
COc1ccccc1N1CCN(S(=O)(=O)c2ccc3c(c2)CCC(=O)N3)CC1 | - | - | 0 | 0 | 0 | 0 | - | -
O=C(CN1C(=O)C2CCCCC2C1=O)OCn1nnc2ccccc2c1=O (stereo unspecified) | 0 | 0 | 0 | 0 | 0 | 0 | - | -
CC1(C(=O)NS(=O)(=O)c2cccc(OC(F)F)c2)CCN1C(=O)CC(c1ccccc1)c1ccccc1 (stereo unspecified) | 0 | - | 0 | 51.7 | 0 | 0 | 45.8 | 13.8
O=S(=O)(Nc1nc2ccccc2nc1NCC1CCCO1)c1cc(Cl)ccc1Cl (stereo unspecified) | 0 | 0 | 0 | 70.6 | 0 | 0 | 48.7 | 14.4
Cc1onc(-c2ccccc2)c1C(=O)NN=Cc1cc(Cl)cc(Cl)c1O | - | - | 0 | 0 | 0 | 0 | - | -
O=C(CCl)Nc1cccc(S(=O)(=O)NC2=NCCCCC2)c1 | 0 | 0 | 0 | 0 | 0 | 0 | - | -
Cc1[nH]n(-c2ccccc2)c(=O)c1C1(C(F)(F)F)C(=O)N(c2ccccc2)C2=C1C(=O)CC(C)(C)C2 (stereo unspecified) | 0 | 0 | 0 | 36 | 0 | 0 | 0 | 7.3
COC(=O)C1CN(Cc2cn(Cc3ccccc3)nn2)CCS(=O)(=O)N1Cc1ccc(Cl)cc1 (stereo unspecified) | - | - | 0 | 0 | 0 | 0 | - | -
C#CCCCN([C@@H](CC(C)C)C(=O)OC)S(=O)(=O)c1ccc(F)cc1Br | - | - | 0 | 0 | 0 | 0 | - | -
COc1ccccc1Cc1c(-c2ccc(Cl)cc2)nc2ccc(Br)cn12 | 0 | - | 0 | 42 | 0 | 0 | 0 | 6.8
Cc1noc(NS(=O)(=O)c2ccc(N/C=C\C(=O)c3ccc(Br)cc3)cc2)c1C | 0 | 0 | 0 | 75 | 0 | 0 | 74 | 39
COc1ccccc1Cc1c(-c2cccc(Br)c2)nc2ccc(Br)cn12 | 0 | - | 0 | 54 | 0 | 0 | 0 | 7.3
Cc1cccc(OCCCC(=O)Nc2ccc(S(=O)(=O)Nc3nccs3)cc2)c1C | 0 | 0 | 0 | 58.6 | 0 | 0 | 49.4 | 17.0
C=CCCC(=O)N[C@H]1CC[C@@]23CCCN2C(=O)CCC[C@H]3[C@H]1CCC | - | - | 0 | - | 0 | 0 | - | -
CCCCCc1c2c(cc(O)c1C(=O)O)OC(=O)c1cc(C(=O)CCCC)c(OC)cc1O2 | 0 | 0 | 0 | 87 | 0 | 0 | 88 | 61
O=C(Nc1ccccc1Oc1ccccc1)NC1CCCCN(Cc2ccc(Cl)cc2)C1=O (stereo unspecified) | - | - | 0 | 0 | 0 | 0 | - | -
c1ccc(-c2csc(NC3CCCCC3)n2)cc1 | 0 | 0 | 0 | 0 | 0 | 0 | - | -
Cc1cc(C)c(C)c(S(=O)(=O)Nc2cccc(S(=O)(=O)Nc3ccccc3C(=O)O)c2)c1C | 0 | 0 | 0 | 78 | 0 | 0 | 73 | 38
CCc1nnc(NS(=O)(=O)c2ccc(NC(=O)COc3ccc(Cl)c(C)c3)cc2)s1 | 0 | 0 | 0 | 78.4 | 0 | 0 | 70.1 | 32.0 | DNA CAG DR=0;dCAG DNA bind=3.53;rCAG binder-2=1.3
SMILES | CSN deneddyl inh | ATG4B inhibitor | UHRF1 MBD2 ctr | rCAG binder-1 | MBD2 inh | LEDGF integ inh | rCAG binder conf | DNA CAG counter | others
COc1ccc(CC(=O)Nc2cccc(C(=O)Nc3ccccc3C(=O)O)c2)cc1OC | 0 | 0 | 0 | 0 | 0 | 0 | - | -
CCOC(=O)c1ccccc1NC(=O)c1ccc2c(SCC(=O)O)c3c(nc2c1)CCCC3 | 0 | 0 | 0 | 46 | 0 | 0 | 74 | 30 | DNA CAG DR=7.1;dCAG DNA bind=5.5;rCAG binder-2=3
COc1ccc(-n2nc(C(=O)NCC(=O)NCCC3=CCCCC3)c3ccccc3c2=O)cc1OC | 0 | 0 | 0 | 36 | 0 | 0 | 0 | 7.3
CCOC(=O)[C@]12CCCC3=C1N(CCC3)C(=O)[C@@H](CC(=O)N1CCCCC1)C2 | - | - | 0 | 0 | 0 | 0 | - | -
O=S(=O)(c1cccs1)N1CCN(S(=O)(=O)c2cccs2)CC1 | 0 | 0 | 0 | 0 | 0 | 0 | - | -
O=C(N/N=C/c1cccc([N+](=O)[O-])c1)c1nc2ccccc2c(=O)[nH]1 | 0 | 0 | 0 | 0 | 0 | 0 | - | -
CC1(C(=O)NS(=O)(=O)c2ccc(C#N)cc2)CCN1C(=O)c1ccccc1CCc1ccccc1 (stereo unspecified) | 0 | - | 0 | 48 | 0 | 0 | 45 | 11
CC(C)(C)c1ccc(C(=O)NC(=S)N2CCCC2)cc1 | 0 | 0 | 0 | 0 | 0 | 0 | - | -
O=C(c1cc(Cl)cc(Cl)c1)N1CC[C@H]2[C@H](CCCN2Cc2ccccc2)C1 | - | - | 0 | 0 | 0 | 0 | - | -
CCN(CC)N=Nc1ccc(S(=O)(=O)Nc2nc(C)cc(C)n2)cc1 | 0 | 0 | 0 | 43! | 0 | 0 | 0 | 0
CCC(CC)C1=NN2C(=N)/C(=C/c3ccc(OC(=O)c4ccco4)cc3)C(=O)N=C2S1 | 0 | 0 | 0 | 42 | 0 | 0 | 46 | 12
CCOc1ccc(-c2cccc(NS(=O)(=O)c3cc([N+](=O)[O-])ccc3C)c2)nn1 | 0 | 0 | 0 | 37.8 | 0 | 0 | 42.9 | 13.0
Oc1ccc2ccccc2c1C=Nn1c(-c2n[nH]c3c2CCC3)n[nH]c1=S | - | - | 0 | 72 | 0 | 0 | 60 | 22
O=C1[C@@H](C2CC2)[C@@H]2c3ccccc3C=NN2[C@@H]2c3ccccc3C=NN12 | - | - | 0 | 0 | 0 | 0 | - | -
Cc1ccc(-c2nnc(SCC(=O)Nc3ccc(Oc4ccccc4)cc3)n2-c2ccc(Cl)cc2)cc1 | - | - | 0 | 0 | 0 | 0 | - | -
